“And” between values parts separate entries of the source, which are not always exact repeats. Identical values can stand only once.
Tests used:
Rattus norvegicus [1] = organism: Rattus norvegicus; experiment: Tissue biodistribution into estrogen-primed immature female rat muscle at 1 hr time interval; type: ADME, organism-based; conditions: in vivo
How it was run: (§1)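 Immature female Sprague-Dawley rats (25 days old, ≈50 g, five per time point) primed with estradiol, 5 μg sc daily for 2 days in 50% ethanol/sunflower seed oil, used 24 h after the last injection. The 18F-labeled ligand was given iv by tail vein in 10% ethanol/saline. Decapitated at 1 or 3 h; blood and organs weighed and gamma-counted. Reported as %ID/g ± SD, n = 5.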

Rattus norvegicus [2] = organism: Rattus norvegicus; experiment: Tissue biodistribution into estrogen-primed immature female rat kidney at 1 hr time interval; type: ADME, organism-based; conditions: in vivo; how it was run: as §1
Rattus norvegicus [3] = organism: Rattus norvegicus; experiment: Tissue biodistribution into estrogen-primed immature female rat liver at 1 hr time interval; type: ADME, organism-based; conditions: in vivo; how it was run: as §1
Rattus norvegicus [4] = organism: Rattus norvegicus; experiment: Tissue biodistribution into estrogen-primed immature female rat lung at 1 hr time interval; type: ADME, organism-based; conditions: in vivo; how it was run: as §1
Rattus norvegicus [5] = organism: Rattus norvegicus; experiment: Tissue biodistribution into estrogen-primed immature female rat ovaries at 1 hr time interval; type: ADME, organism-based, Female gonad; conditions: in vivo; how it was run: as §1
Rattus norvegicus [6] = organism: Rattus norvegicus; experiment: Tissue biodistribution into estrogen-primed immature female rat uterus at 1 hr time interval; type: ADME, organism-based; conditions: in vivo; how it was run: as §1
Rattus norvegicus [7] = organism: Rattus norvegicus; experiment: Tissue biodistribution into estrogen-primed immature female rat uterus/blood at 1 hr time interval; type: ADME, organism-based; conditions: in vivo; how it was run: as §1
Rattus norvegicus [8] = organism: Rattus norvegicus; experiment: Tissue biodistribution into estrogen-primed immature female rat fat at 1 hr time interval; type: ADME, organism-based, Adipose tissue; conditions: in vivo; how it was run: as §1
Rattus norvegicus [9] = organism: Rattus norvegicus; experiment: Tissue biodistribution into estrogen-primed immature female rat uterus/muscle at 1 hr time interval; type: ADME, organism-based; conditions: in vivo
Rattus norvegicus [10] = organism: Rattus norvegicus; experiment: Tissue biodistribution into estrogen-primed immature female rat blood at 1 hr time interval; type: ADME, organism-based; conditions: in vivo; how it was run: as §1
Rattus norvegicus [11] = organism: Rattus norvegicus; experiment: Tissue biodistribution into estrogen-primed immature female rat bone at 1 hr time interval; type: ADME, organism-based, Bone element; conditions: in vivo; how it was run: as §1
Rattus norvegicus [12] = organism: Rattus norvegicus; experiment: Tissue biodistribution into estrogen-primed immature female rat brain at 1 hr time interval; type: ADME, organism-based; conditions: in vivo; how it was run: as §1
[13] = target: T1, Progesterone receptor (Homo sapiens) (UniProt P06401); experiment: Binding selectivity index as the ratio of RBA value to that of NSB value.
T1 sequence (whole entry): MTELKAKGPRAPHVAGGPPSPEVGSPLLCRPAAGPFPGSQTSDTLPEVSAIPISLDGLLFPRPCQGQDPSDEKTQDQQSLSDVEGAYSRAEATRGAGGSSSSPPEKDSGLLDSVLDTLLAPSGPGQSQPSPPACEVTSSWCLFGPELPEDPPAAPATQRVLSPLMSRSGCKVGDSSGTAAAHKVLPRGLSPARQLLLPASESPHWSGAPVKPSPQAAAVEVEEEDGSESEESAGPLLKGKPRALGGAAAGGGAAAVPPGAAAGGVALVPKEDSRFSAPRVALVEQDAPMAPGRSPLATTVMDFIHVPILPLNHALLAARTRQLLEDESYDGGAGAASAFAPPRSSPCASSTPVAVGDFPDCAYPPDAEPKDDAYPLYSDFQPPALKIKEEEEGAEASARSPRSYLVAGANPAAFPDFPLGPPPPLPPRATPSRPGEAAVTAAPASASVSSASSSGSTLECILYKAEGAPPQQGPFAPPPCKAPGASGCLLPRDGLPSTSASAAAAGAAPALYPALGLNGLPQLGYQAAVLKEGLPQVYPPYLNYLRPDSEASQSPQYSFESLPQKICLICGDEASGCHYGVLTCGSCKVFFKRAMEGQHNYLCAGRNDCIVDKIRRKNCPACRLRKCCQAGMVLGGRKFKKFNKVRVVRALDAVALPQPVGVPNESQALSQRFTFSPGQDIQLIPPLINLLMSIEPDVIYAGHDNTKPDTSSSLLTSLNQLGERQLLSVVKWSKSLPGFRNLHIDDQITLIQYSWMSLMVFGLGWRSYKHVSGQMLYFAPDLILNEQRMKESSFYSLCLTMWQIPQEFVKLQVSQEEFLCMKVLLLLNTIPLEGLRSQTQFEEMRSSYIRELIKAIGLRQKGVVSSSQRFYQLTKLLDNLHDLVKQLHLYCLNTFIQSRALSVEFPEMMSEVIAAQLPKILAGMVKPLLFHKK
How it was run: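 BSI calculated as the ratio of RBA to NSB.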

[14] = target: T1, Progesterone receptor (Homo sapiens); experiment: Nonspecific binding affinity against progesterone receptor was estimated relative to compound R5020
[15] = target: T1, Progesterone receptor (Homo sapiens); experiment: Relative binding affinity against progesterone receptor at 0 degree Celsius determined in a competitive radiometric binding assay (R5020=100%).
How it was run: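 Competitive radiometric binding at 0 °C against tritium-labeled R5020 as the standard (RBA = 100). Values are the average of two experiments.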

[16] = Partition coefficient (logP); type: physicochemical; conditions: octanol/water
How it was run: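 log P(o/w) (octanol/water) estimated by a reversed-phase HPLC method.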

CC[C@@H]1C[C@H]2[C@@H]3CCC4=CC(=O)CC[C@@H]4[C@H]3CC[C@]2(C)[C@H]1C(=O)CF
Injected dose/g (Rattus norvegicus [1]): 0.42% | Injected dose/g (Rattus norvegicus [2]): 1.05% | Injected dose/g (Rattus norvegicus [3]): 3.34% | Injected dose/g (Rattus norvegicus [4]): 0.47% | Injected dose/g (Rattus norvegicus [5]): 2.86% | Injected dose/g (Rattus norvegicus [6]): 6.43% | Uterus to blood concentration ratio (Rattus norvegicus [7]): 26.26% | Injected dose/g (Rattus norvegicus [8]): 3.56% | Uterus to muscle uptake ratio (Rattus norvegicus [9]): 15.98% | Injected dose/g (Rattus norvegicus [10]): 0.25% | Injected dose/g (Rattus norvegicus [11]): 3.18% | Injected dose/g (Rattus norvegicus [12]): 0.63% | BSI [13]: 374 | NSB [14]: 1.87 | RBA [15]: 700

CC1(c2ccco2)O[C@@H]2CC3C4CCC5=CC(=O)CC[C@@H]5C4CC[C@]3(C)[C@]2(C(=O)CO)O1 (some centres not stated)
logP [16]: 3.9 | logP ([16]; read-out: logP): 4.23 | NSB [14]: 1.2 and 0.86

CC(=O)[C@@]12OC(C)(c3ccco3)O[C@@H]1CC1C3CCC4=CC(=O)CC[C@]4(C)C3CC[C@@]12C (some centres not stated)
logP [16]: 5.03 | logP ([16]; read-out: logP): 4.76 | BSI [13]: 2 and < 1 | NSB [14]: 2.08 and 2.74

Reference: ChEMBL document CHEMBL1128440 (J Med Chem, 1995)
